Data reported in the M2OR odorant receptor database.

Legend:
Conditions in all cases: stereoisomer not certain
OR2T33 (Homo sapiens) = OR2T33 (Homo sapiens) (UniProt Q8NG76)
Procedure, shortened: (§1)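 Whether a receptor–molecule pair is responsive (active) rests on the original authors' judgment that its measured signal was statistically different from baseline. Pairs without that judgment are non-responsive (inactive). Sources used varied assay methods, commonly transient luciferase assays in mammalian cell lines.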

OR2T34 (Homo sapiens) = target: T1, OR2T34 (Homo sapiens) (UniProt Q8NGX1)
T1 sequence (whole entry): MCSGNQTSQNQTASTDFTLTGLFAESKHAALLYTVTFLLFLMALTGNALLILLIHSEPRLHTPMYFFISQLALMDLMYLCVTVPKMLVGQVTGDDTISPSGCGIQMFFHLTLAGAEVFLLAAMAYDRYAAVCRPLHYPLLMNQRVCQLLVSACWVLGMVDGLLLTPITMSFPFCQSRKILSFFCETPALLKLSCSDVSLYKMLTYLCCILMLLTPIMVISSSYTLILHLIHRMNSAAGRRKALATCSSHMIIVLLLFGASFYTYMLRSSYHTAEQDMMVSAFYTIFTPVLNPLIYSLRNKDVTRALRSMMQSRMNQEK
Procedure, shortened: as §1

OR2T35 (Homo sapiens) = OR2T35 (Homo sapiens) (UniProt Q8NGX2)
Procedure, shortened: as §1

OR2T4 (Homo sapiens) = target: T2, OR2T4 (Homo sapiens) (UniProt Q8NH00)
T2 sequence (whole entry): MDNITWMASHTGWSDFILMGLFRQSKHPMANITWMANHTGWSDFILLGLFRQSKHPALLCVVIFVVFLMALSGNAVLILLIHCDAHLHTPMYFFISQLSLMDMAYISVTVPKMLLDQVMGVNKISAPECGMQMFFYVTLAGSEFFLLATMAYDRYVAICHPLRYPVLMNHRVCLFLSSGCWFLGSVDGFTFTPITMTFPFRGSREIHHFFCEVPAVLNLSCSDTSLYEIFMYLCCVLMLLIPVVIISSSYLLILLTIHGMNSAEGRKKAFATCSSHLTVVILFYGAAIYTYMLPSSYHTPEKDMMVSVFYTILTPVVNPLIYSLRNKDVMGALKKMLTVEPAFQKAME
Procedure, shortened: as §1

OR2T5 (Homo sapiens) = OR2T5 (Homo sapiens) (UniProt Q6IEZ7)
Procedure, shortened: as §1

OR2T6 (Homo sapiens) = OR2T6 (Homo sapiens) (UniProt Q8NHC8)
Procedure, shortened: as §1

OR2T7 (Homo sapiens) = OR2T7 (Homo sapiens) (UniProt P0C7T2)
Procedure, shortened: as §1

OR2T5 K13R K41M G45E = test system: OR2T5 K13R K41M G45E
Procedure, shortened: as §1

OR2T5 K13R L134F = test system: OR2T5 K13R L134F
Procedure, shortened: as §1

OR2T6 C23G = test system: OR2T6 C23G
Procedure, shortened: as §1

Measured: odorant receptor agonist call;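 note: active if original authors judged signal statistically different from baseline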

Chain of OR2T5 (Homo sapiens) (Q6IEZ7 whole entry): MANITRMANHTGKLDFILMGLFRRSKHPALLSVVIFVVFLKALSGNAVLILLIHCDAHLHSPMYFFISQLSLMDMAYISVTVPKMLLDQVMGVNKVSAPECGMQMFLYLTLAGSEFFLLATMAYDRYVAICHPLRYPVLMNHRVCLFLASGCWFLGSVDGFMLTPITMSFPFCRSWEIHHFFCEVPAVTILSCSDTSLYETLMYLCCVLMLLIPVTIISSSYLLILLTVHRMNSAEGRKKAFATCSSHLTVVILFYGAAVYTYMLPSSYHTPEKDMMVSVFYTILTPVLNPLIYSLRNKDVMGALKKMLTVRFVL
Chain of OR2T6 (Homo sapiens) (Q8NHC8 whole entry): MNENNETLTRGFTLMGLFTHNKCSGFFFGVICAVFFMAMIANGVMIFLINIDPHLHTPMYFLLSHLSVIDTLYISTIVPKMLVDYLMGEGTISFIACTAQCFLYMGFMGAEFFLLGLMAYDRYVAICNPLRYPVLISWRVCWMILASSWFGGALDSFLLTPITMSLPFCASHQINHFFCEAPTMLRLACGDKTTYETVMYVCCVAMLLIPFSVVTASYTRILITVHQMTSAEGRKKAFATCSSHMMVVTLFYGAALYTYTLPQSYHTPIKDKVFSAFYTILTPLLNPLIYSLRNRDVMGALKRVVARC
Chain of OR2T35 (Homo sapiens) (Q8NGX2 whole entry): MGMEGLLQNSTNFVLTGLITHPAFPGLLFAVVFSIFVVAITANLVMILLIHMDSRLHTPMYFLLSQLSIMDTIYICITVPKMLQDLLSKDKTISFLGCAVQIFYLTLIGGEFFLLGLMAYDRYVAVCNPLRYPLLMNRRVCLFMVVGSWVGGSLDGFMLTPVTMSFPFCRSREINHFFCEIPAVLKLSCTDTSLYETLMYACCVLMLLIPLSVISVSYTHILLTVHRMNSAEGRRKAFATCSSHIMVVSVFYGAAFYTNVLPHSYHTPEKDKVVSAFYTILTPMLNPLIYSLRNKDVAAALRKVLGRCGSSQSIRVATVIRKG
Chain of OR2T33 (Homo sapiens) (Q8NG76 whole entry): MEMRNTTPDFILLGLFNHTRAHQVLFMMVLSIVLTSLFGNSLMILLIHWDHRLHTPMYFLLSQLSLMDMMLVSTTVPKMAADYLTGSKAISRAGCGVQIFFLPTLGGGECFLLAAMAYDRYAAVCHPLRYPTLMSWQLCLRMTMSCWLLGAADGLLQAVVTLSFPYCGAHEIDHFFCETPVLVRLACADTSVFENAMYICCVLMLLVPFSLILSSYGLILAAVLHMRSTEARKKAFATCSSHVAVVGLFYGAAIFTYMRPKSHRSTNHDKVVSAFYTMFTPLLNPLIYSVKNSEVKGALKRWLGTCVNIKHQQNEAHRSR
Chain of OR2T6 C23G (as listed by the source, stated change not applied): as the sequence (Q8NHC8 whole entry) above, with C23G counted along it
Chain of OR2T7 (Homo sapiens) (P0C7T2 whole entry): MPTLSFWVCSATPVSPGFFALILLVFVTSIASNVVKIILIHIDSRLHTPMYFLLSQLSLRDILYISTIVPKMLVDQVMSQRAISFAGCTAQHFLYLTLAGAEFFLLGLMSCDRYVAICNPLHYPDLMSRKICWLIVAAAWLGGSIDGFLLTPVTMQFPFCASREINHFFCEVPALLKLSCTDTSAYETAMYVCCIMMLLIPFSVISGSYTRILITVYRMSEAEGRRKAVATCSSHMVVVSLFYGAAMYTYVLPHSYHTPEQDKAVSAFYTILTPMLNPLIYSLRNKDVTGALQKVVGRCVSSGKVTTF

Cc1c([N+](=O)[O-])c(C)c([N+](=O)[O-])c(C(C)(C)C)c1[N+](=O)[O-]
not listed: OR2T5 K13R K41M G45E | OR2T5 K13R L134F | OR2T6 C23G
inactive: all other assays above

O=Cc1ccccc1
inactive: OR2T34 (Homo sapiens)

C=CCOC(=O)Cc1ccccc1
not listed: OR2T7 (Homo sapiens)
inactive: all other assays above

Cc1cccc(C)c1
inactive: OR2T4 (Homo sapiens)

COc1ccc(C=O)cc1
inactive: OR2T4 (Homo sapiens)

O=CC=Cc1ccccc1
active: OR2T34 (Homo sapiens)
